From ChEMBL document CHEMBL1782029, “Synthesis and biological evaluation of N-substituted benzo[c]phenanthrolines and benzo[c]phenanthrolinones as antiproliferative agents” (Eur J Med Chem, 2011)
Activity calls are given as the source filed them. The rule behind the calls is not given here.

Experiments:
HT-29 [1] = assay: Cytotoxicity against human HT-29 cells after 72 hrs by MTS assay; format: functional, cell-based; settings: HT-29, 72 h
Nucleic Acid = assay: Binding affinity to 265 bp of 3'-end-radio-labelled DNA fragment at 0.5 to 5 uM treated 15 mins before Dnase 1-mediated digestion by footprinting assay; format: nucleic-acid assay
Outline: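 DNase I footprinting. It was equilibrated with compound for 15 min at 37 °C, then digested 3 min with DNase I (0.01 unit/ml) in 20 mM NaCl, 2 mM MgCl2, 2 mM MnCl2, pH 7.3. Samples were lyophilised, denatured at 90 °C and run on an 8% denaturing polyacrylamide gel.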

HT-29 [2] = assay: Cell cycle arrest in human HT-29 cells at G2/M phase at 0.1 to 2.5 uM after 48 hrs using propidium iodide staining by FACS analysis; format: functional, cell-based
Outline: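 Exponentially growing HT-29 colon carcinoma cells (300,000 per well) were plated for 24 h, then exposed to 0.1, 1 or 2.5 µM compound for 48 h. Cells were fixed, stained with propidium iodide and analysed by flow cytometry (FACScan).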

[3] = molecular target: T1, DNA topoisomerase 1 (Homo sapiens) (UniProt P11387); assay: Inhibition of human recombinant topoisomerase 1-mediated relaxation of supercoiled pUC19 DNA assessed as formation of nicked DNA at 0.1 to 5 uM using ethidium bromide staining by agarose gel electrophoresis
T1 sequence (whole entry): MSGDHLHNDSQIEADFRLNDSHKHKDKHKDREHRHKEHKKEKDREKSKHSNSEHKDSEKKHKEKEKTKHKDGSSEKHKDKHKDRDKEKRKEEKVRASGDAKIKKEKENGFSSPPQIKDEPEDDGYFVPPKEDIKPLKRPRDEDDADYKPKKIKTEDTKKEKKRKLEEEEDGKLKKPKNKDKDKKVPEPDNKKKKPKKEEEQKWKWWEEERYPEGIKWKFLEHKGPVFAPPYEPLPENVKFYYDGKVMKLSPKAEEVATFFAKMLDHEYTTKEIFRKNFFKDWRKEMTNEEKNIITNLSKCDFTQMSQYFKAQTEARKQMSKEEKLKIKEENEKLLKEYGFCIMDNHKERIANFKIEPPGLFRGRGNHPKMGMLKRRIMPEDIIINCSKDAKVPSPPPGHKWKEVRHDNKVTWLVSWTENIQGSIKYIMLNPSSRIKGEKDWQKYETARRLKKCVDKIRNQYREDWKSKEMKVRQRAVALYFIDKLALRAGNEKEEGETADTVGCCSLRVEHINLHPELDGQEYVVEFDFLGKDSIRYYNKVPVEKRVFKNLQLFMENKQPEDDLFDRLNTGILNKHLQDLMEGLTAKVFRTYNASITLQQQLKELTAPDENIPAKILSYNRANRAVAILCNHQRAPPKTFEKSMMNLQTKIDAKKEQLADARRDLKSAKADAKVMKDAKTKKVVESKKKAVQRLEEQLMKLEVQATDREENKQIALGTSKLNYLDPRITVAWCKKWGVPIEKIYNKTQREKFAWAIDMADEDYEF
Outline: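 Supercoiled pUC19 plasmid (130 ng) was incubated with 4 units of human recombinant Top1 at 37 °C for 45 min in relaxation buffer (50 mM Tris pH 7.8, 50 mM KCl, 10 mM MgCl2, 1 mM DTT, 1 mM EDTA, 1 mM ATP) with increasing compound concentrations. Products were resolved on 1% agarose at room temperature, 2 h at 120 V, then stained with ethidium bromide and imaged under UV.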

[4] = molecular target: DNA topoisomerase 2-alpha (Homo sapiens) (UniProt P11388); assay: Inhibition of human topoisomerase 2 assessed as formation of linear form of supercoiled pUC19 DNA at 50 uM after 45 mins using ethidium bromide staining by agarose gel analysis
Calf thymus DNA [5] = assay: Binding affinity to calf thymus DNA at 20 uM by UV-vis spectrophotometry analysis; format: nucleic-acid assay; settings: Bos taurus
[6] = molecular target: T1, DNA topoisomerase 1 (Homo sapiens); assay: Inhibition of human recombinant topoisomerase 1 assessed as cleavage of 117-mer DNA fragment at 20 to 50 uM using ethidium bromide staining by agarose gel electrophoresis analysis
[7] = molecular target: T1, DNA topoisomerase 1 (Homo sapiens); assay: Inhibition of camptothecin-induced poisoning effect of human topoisomerase 1 assessed as suppression of CPT-induced 117 bp DNA cleavage by SDS-PAGE analysis
[8] = molecular target: DNA topoisomerase 2-alpha (Homo sapiens) (UniProt P11388); assay: Inhibition of human topoisomerase 2 assessed as formation of nicked form of supercoiled pUC19 DNA at 50 uM after 45 mins using ethidium bromide staining by agarose gel analysis
Calf thymus DNA [9] = assay: Binding affinity to calf thymus DNA by circular dichroism analysis; format: nucleic-acid assay; settings: Bos taurus

DNA topoisomerase 2-alpha (Homo sapiens), sequence (P11388 whole entry): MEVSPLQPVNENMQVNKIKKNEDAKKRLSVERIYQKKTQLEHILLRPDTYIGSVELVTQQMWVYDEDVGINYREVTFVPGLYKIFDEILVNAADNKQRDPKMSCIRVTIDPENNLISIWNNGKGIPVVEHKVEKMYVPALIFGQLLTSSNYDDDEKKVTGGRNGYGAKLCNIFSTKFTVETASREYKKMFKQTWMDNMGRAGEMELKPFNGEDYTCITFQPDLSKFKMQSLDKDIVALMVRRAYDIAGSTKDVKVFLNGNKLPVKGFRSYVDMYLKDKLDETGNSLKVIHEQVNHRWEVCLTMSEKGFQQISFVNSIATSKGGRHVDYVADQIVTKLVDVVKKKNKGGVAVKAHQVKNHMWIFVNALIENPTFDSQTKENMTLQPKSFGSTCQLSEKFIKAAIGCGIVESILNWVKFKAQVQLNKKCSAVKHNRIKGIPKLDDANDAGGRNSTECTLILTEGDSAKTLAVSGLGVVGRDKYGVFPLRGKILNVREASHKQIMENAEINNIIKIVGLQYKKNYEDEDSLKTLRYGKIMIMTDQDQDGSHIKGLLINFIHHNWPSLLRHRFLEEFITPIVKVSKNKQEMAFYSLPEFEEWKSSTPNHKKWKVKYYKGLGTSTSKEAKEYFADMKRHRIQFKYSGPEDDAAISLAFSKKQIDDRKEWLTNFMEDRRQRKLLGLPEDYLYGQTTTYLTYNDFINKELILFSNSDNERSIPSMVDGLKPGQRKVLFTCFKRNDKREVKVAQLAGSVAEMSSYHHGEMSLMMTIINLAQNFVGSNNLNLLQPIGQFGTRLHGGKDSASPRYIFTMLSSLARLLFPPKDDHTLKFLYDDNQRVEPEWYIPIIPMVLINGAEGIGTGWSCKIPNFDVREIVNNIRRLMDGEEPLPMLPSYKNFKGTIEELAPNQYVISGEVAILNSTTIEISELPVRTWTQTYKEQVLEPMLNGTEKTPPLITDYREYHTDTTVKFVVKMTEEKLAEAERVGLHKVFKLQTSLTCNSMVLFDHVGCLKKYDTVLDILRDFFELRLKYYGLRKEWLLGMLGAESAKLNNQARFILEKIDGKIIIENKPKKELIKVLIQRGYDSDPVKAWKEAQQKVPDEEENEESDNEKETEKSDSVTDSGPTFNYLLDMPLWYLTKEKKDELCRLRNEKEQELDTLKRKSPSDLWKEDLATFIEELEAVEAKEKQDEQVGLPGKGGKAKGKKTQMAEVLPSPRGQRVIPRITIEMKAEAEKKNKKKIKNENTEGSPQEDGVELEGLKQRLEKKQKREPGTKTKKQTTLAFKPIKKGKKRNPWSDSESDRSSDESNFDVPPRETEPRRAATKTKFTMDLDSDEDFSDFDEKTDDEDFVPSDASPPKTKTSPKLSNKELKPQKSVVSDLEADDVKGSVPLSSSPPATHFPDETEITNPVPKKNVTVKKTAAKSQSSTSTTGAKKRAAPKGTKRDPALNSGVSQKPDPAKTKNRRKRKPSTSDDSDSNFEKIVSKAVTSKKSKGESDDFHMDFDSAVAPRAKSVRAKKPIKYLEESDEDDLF

| Compound | IC50 (HT-29 [1]) [nM] | inhibition (Nucleic Acid) | Activity (HT-29 [2]) | Top1 relaxation inhibition (qualitative call) [3] | inhibition [4] | Activity (Calf thymus DNA [5]) | inhibition [6] | inhibition [7] | inhibition [8] | Activity (Calf thymus DNA [9]) |
| --- | --- | --- | --- | --- | --- | --- | --- | --- | --- | --- |
| CN(C)CCn1c(=O)c2cc3c(cc2c2ccc4ncccc4c21)OCO3 | 120 | Active | Active | Active | inactive | Active | inactive | Dose-dependent effect | inactive | Active |
| COc1cc2c(NCCN(C)C)nc3c4cccnc4ccc3c2cc1OC | 970 | Active |  | Active | inactive | Active | inactive | Dose-dependent effect | inactive | Active |
| COc1cc2c(NCCCN(C)C)nc3c4ccncc4ccc3c2cc1OC | 3140 | inactive |  | Active | inactive | Active | inactive |  | inactive | Active |
| CN(C)CCCn1c(=O)c2cc3c(cc2c2ccc4cnccc4c21)OCO3 | 240 | Active | Active | Active | inactive | Active | inactive | Dose-dependent effect | inactive | Active |
| CCN(CC)CCn1c(=O)c2cc3c(cc2c2ccc4ncccc4c21)OCO3 | 75 | Active | Active | Active | inactive | Active | inactive | Dose-dependent effect | inactive | Active |
| CCN(CC)CCCNc1nc2c3ccncc3ccc2c2cc(OC)c(OC)cc12 | 5470 | inactive |  | Active | inactive | Active | inactive | Dose-dependent effect | inactive | Active |
| CN(C)CCn1c(=O)c2cc3c(cc2c2ccc4cnccc4c21)OCO3 | 78 | Active | Active | Active | inactive | Active | inactive | Dose-dependent effect | inactive | Active |
| COc1cc2c(NCCCN(C)C)nc3c4cccnc4ccc3c2cc1OC | 3330 | Active |  | Active | inactive | Active | inactive | Dose-dependent effect | inactive | Active |
| CCN(CC)CCCNc1nc2c3cccnc3ccc2c2cc(OC)c(OC)cc12 | 5770 | Active |  | Active | inactive | Active | inactive | Dose-dependent effect | inactive | Active |
| CN(C)CCCNc1nc2c3ccncc3ccc2c2cc3c(cc12)OCO3 | 7620 | inactive |  | Active | inactive | Active | inactive | Dose-dependent effect | inactive | Active |
